KCNK9 block – human KCNK9 channel inhibition. Q9NPC2. HEK293 KCNK9, FluxOR thallium flux fluorescence; hits give low values. B-score at 10 µM. 1.2% of 310,000 active. AID 488922;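 active = ratio B-score over 3 SD below the library mean, with starting fluorescence within 5 SD of its mean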;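 also: negative B-score means less thallium flux so channel inhibition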
KCNK3 block – human KCNK3 channel inhibition, primary screen. AID 602410. O14649. CHO-KCNK3 thallium flux, FluxOR fluorescence; hits give low values. 0.84% of 340,000 active. B-score at 10 µM;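 active = B-score under library mean minus 4 SD, starting fluorescence ratio at most library mean plus 5 SD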;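 also: more negative B-score means stronger inhibition of thallium flux through KCNK3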
KCNQ1 block – blocks the human KCNQ1 potassium channel; P51787; CHO-K1 KCNQ1, FluxOR thallium flux fluorescence; hits give high values; B-score at 10 µM; 1.3% of 310,000 active; AID 2642;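 active = compounds whose thallium flux B-score, printed positive for inhibition, exceeds three library SD while starting fluorescence stays within three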;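 also: channel opened by potassium depolarization with thallium stimulus after 20 min compound exposure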
hERG rescue – shields human hERG channel from block by proarrhythmic agents. Q12809. CHO-hERG, FluxOR thallium flux, dofetilide IC70 present. activation (rescue from dofetilide block), less the hit threshold, % at 10 µM. 0.51% of 310,000 active;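 active = activation above the mean of controls blocked by dofetilide plus 5 SD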;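 also: thallium influx through hERG after potassium depolarization seen as dye fluorescence rise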
KCNQ1 act – potentiators or activators of human KCNQ1 potassium channel | P51787 | CHO-K1 KCNQ1, thallium flux FluxOR fluorescence; hits give high values | B-score at 10 µM | 0.35% of 310,000 active | AID 2648;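 active = fluorescence ratio B-score, a plate-corrected score, at least three library SD, with initial intensity B-score within 5 SD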
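System: Stable KCNQ1 CHO-K1 line | Incubation: 90 min dye loading and 20 min compound exposure, both at room temperature | Measure: Ratio B score | Medium: Assay buffer for compound exposure, DMSO matched across wells | Compound dosing: Single-concentration screen | Probe or stimulus: K+/Tl+ depolarizing stimulus | Measured by: Kinetic FluxOR fluorescence, 10 s baseline plus 110 s post-stimulus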
Kir21 inh – Kir2.1 (mouse) channel inhibition; B-score at 10 µM; 0.85% of 310,000 active; HEK293-Kir2.1, FluxOR thallium flux fluorescence; hits give low values;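 active = fluorescence ratio B-score at or below minus 3 SD of library scores, with starting-brightness B-score within 2 SD, cut at about -4.2 in these data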;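 also: channel flux triggered by added potassium and thallium sulfate stimulus; B-score of peak minus minimum fluorescence over baseline after thallium stimulus; more negative B-score means stronger Kir2.1 block with less thallium influx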
Target sequence (P35561 whole entry, looked up): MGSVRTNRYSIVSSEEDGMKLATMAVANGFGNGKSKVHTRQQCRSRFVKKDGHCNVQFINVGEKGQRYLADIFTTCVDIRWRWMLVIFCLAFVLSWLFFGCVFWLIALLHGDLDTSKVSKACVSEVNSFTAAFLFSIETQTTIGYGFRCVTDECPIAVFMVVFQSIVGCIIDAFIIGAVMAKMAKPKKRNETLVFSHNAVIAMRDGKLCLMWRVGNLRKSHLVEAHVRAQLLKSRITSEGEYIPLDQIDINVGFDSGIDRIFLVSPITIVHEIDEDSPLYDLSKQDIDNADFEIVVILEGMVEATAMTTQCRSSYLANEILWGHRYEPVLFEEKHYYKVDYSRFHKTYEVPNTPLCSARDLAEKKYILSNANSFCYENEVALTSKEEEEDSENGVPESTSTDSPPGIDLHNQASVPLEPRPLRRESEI
The depositor's hits bear a star. Only some compounds are listed: those with a hit (about 3.7% of all), similar ones and a draw of the others.

Screening COc1cccc(-n2c(/C=C/c3ccc(O)c(O)c3)nc3ccccc3c2=O)c1 returned KCNK9 block inactive, KCNK3 block inactive, KCNQ1 block 6*, hERG rescue -28, KCNQ1 act inactive and Kir21 inh -1.9.
Screening COC(=O)C1=C(c2ccc(S(C)(=O)=O)cc2)C[C@@H]2CC[C@H]1N2C(=O)NC(C)C returned KCNK9 block inactive, KCNK3 block inactive, KCNQ1 block inactive, hERG rescue -5, KCNQ1 act inactive and Kir21 inh 1.1.
Screening CN1CCCN(c2ccc([N+](=O)[O-])nc2)CC1 returned KCNK9 block inactive, KCNK3 block inactive, KCNQ1 block inactive, hERG rescue -3, KCNQ1 act inactive and Kir21 inh 2.5.
For O=C(CSC1c2ccccc2-c2ccccc21)N/N=C/c1ccccc1O the results were KCNK9 block inactive, KCNK3 block inactive, KCNQ1 block 9*, hERG rescue -12, KCNQ1 act inactive and Kir21 inh 0.18.
`c1ccc(CC(NCc2ccco2)c2ccccc2)cc1` (stereo not given) gave KCNK9 block inactive, KCNK3 block inactive, KCNQ1 block 6*, hERG rescue -15, KCNQ1 act inactive and Kir21 inh -3.8.
Screening CC(C)CN1CCN(Cc2ccc(C(F)(F)F)cc2)CC1CCO (stereo not given) returned KCNK9 block inactive, KCNK3 block inactive, KCNQ1 block inactive, hERG rescue -12, KCNQ1 act inactive and Kir21 inh -0.76.
Screening CN(CCc1ccccc1)Cc1c[nH]c2ccccc12 returned KCNK9 block inactive, KCNK3 block inactive, KCNQ1 block inactive, hERG rescue -3, KCNQ1 act inactive and Kir21 inh -0.64.
`c1ccc(C[n+]2ccccc2)cc1` gave KCNK9 block inactive, KCNK3 block inactive, KCNQ1 block 7*, hERG rescue -7, KCNQ1 act inactive and Kir21 inh -1.1.
`OC(Cn1c2ccccc2c2ccccc21)C[n+]1cccc2ccccc21` (stereo not given) gave KCNK9 block inactive, KCNK3 block inactive, KCNQ1 block inactive, hERG rescue -5, KCNQ1 act inactive and Kir21 inh -5.2*.
Screening Oc1ccc(Cl)c(Cl)c1Cl returned KCNK3 block inactive.
Screening O=C(c1ccc(Cl)cc1)C1CCCN(Cc2cccc3ncccc23)C1 (stereo not given) returned KCNK9 block inactive, KCNK3 block inactive, KCNQ1 block inactive, hERG rescue -27, KCNQ1 act inactive and Kir21 inh -1.8.
`COc1ccc(CC(=O)C2C(=O)N(C)c3ccccc32)cc1OC` (stereo not given) gave KCNK3 block inactive.
Nc1ccccc1C(=O)OCC(=O)N1CCc2ccccc21 was read as KCNK9 block inactive, KCNK3 block inactive, KCNQ1 block inactive, hERG rescue -3, KCNQ1 act inactive and Kir21 inh 0.07.
Screening CC1CCC(NCCc2ccc3c(c2)OCO3)CC1 (stereo not given) returned KCNK9 block inactive, KCNK3 block inactive, KCNQ1 block inactive, hERG rescue -5, KCNQ1 act inactive and Kir21 inh 0.39.
`Cc1c(Cl)cccc1NC(=S)N1CC2CC(C1)c1cccc(=O)n1C2` (stereo not given) gave KCNK9 block inactive, KCNK3 block inactive, KCNQ1 block inactive, hERG rescue -4, KCNQ1 act 30* and Kir21 inh 1.
CCCC[N+]12CCC(CC1)C(C(=O)c1cccs1)C2 (stereo not given) was read as KCNK9 block inactive, KCNK3 block inactive, KCNQ1 block inactive, hERG rescue -6, KCNQ1 act inactive and Kir21 inh -4.9*.
For C/C=C(\C)C(=O)OC1C(C)=C2C(C1OC(=O)CCCCC)C(C)(OC(C)=O)CC(OC(=O)CCC)C1(O)C2OC(=O)C1(C)O (stereo not given) the results were KCNK9 block inactive, KCNQ1 block inactive, hERG rescue -13, KCNQ1 act 14* and Kir21 inh 0.08.

Compound activity from PubChem.
